These results are taken from ChEMBL document CHEMBL1157832, “Cytotoxic effects of tanshinones from Salvia miltiorrhiza on doxorubicin-resistant human liver cancer cells” (J Nat Prod, 2010).

Series [1] relates to HepG2. Briefly: Inhibition of […] doxorubicin efflux in doxorubicin resistant human HepG2 cells uM by flow cytometry. The format is cell-based.
Series [2] relates to Hep 3B2. Briefly: Induction of apoptosis in human Hep3B cells deficient in p53 gene assessed as caspase 3 activation. The format is functional, cell-based. Summed up:
(§1)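 Cells were treated for 24 h, with etoposide as positive control. Cells (1 × 10^7) were lysed for 2 h at 4 °C and spun at 16000g for 10 min. The supernatant was mixed with assay buffer and the colorimetric substrate […], and pNA release was read at 405 nm. Soluble protein was determined by BCA.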

The test system of series [3] is HepG2. Put plainly: Induction of apoptosis in human HepG2 cells expressing wild type p53 gene assessed as caspase 3 activation. The format is functional, cell-based. The essentials:
as §1

Series [4] in a line: Cytotoxicity against human THLE3 cells by MTT assay. The format is cell-based. The essentials: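 THLE-3 immortalized liver cells cultured in BEGM kit medium, 37 °C, 5% CO2; 9 × 10^3 cells/well. After compound incubation, MTT (0.5 mg/mL) added for 3 h at 37 °C; formazan dissolved in DMSO and read at 570 nm. Untreated cells as vehicle control; DMSO final 0.25% (v/v). EC50 of growth inhibition, n = 3.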

Series [5] concerns HepG2. Briefly: Effect on MRP2 protein expression in human HepG2 cells expressing wild type p53 gene at 25 uM after 24 hrs by Western blot. The format is functional, cell-based. Summed up: (§2)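 HepG2 cells (MEM, 10% FBS) exposed to 25 µM for 24 h; lysates run on SDS-PAGE, transferred to nitrocellulose and probed with anti-MRP1 or anti-MRP2 antibodies, ECL detection. DMSO final 0.25% (v/v).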

Series [6] concerns HepG2. Put plainly: Effect on MRP1 protein expression in human HepG2 cells expressing wild type p53 gene at 25 uM after 24 hrs by Western blot. The format is functional, cell-based. The essentials:
as §2

Series [7] concerns HepG2. Put plainly: Induction of apoptosis in human HepG2 cells expressing wild type p53 gene assessed as PARP cleavage by Western blot. The format is functional, cell-based. The essentials: (§3)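 Cells treated 24 h, then lysed in Tris 50 mM/NaCl 100 mM/EDTA 5 mM/pyrophosphate 67 mM/1% Triton X-100, pH 7.5, with protease inhibitors. 20 µg soluble protein on 8% SDS-PAGE, nitrocellulose transfer, anti-PARP 1:1000 overnight at 4 °C, HRP anti-rabbit 1:2000 1 h, ECL. β-actin reprobe as loading reference; band densitometry; n = 3.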

Series [8] deals with PLC-PRF-5. Briefly: Induction of apoptosis in human PLC/PRF/5 cells expressing mutant p53 gene (codon 249) assessed as caspase 3 activation. The format is functional, cell-based. The essentials:
(§4)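 After 24 h treatment, 1 × 10^7 cells lysed 2 h at 4 °C and spun at 16000g for 10 min. Supernatant incubated with caspase-3 substrate […], pNA release read at 405 nm, and protein measured by BCA. Activity expressed as fold of control; etoposide as positive control.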

Series [9] addresses T1, P-gp (ABCB1) (Homo sapiens, UniProt P08183). Put plainly: Inhibition of P-gp in doxorubicin-resistant human HepG2 cells assessed as potentiation of doxorubicin cytostatic effect at 25 uM by MTT assay. The format is cell-based. The note with it: probe doxorubicin. Summed up: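 R-HepG2 cells (doxorubicin-selected HepG2 subclone kept in RPMI 1640 with 1.2 µM doxorubicin) co-treated with compound and doxorubicin; growth read by MTT (0.5 mg/mL, 3 h, 570 nm). Interaction scored by Chou–Talalay combination index at EC20/EC50 levels, Loewe additivity and Bliss independence.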

Series [10] deals with Hep 3B2. Put plainly: Induction of apoptosis in human Hep3B cells deficient in p53 gene assessed as PARP cleavage by Western blot. The format is functional, cell-based. The essentials:
as §3

The subject of series [11] is PLC-PRF-5. Put plainly: Induction of apoptosis in human PLC/PRF/5 cells expressing mutant p53 gene (codon 249) assessed as caspase 3 activation at 6.25 uM relative to control. The format is functional. The essentials:
as §4

In series [12] the test system is HepG2. Briefly: Cytotoxicity against doxorubicin resistant human HepG2 cells expressing wild type p53 gene by MTT assay. The format is functional, cell-based. Summed up: (§5)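 Proliferation was measured by MTT. Cells were seeded at 9 × 10^3 per well and exposed to drug for an unstated period. MTT (0.5 mg/mL) was then added for 3 h at 37 °C, formazan was dissolved in DMSO, and absorbance was read at 570 nm against untreated vehicle controls (final DMSO 0.25% v/v). HepG2 was grown in MEM. Hep3B and PLC/PRF/5 were grown in DMEM with nonessential amino acids and 10% FBS. The doxorubicin-resistant HepG2 subclone was grown in RPMI 1640 with 10% FBS plus 1.2 µM doxorubicin to maintain Pgp.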

The subject of series [13] is PLC-PRF-5. Put plainly: Induction of apoptosis in human PLC/PRF/5 cells expressing mutant p53 gene (codon 249) assessed as PARP cleavage by Western blot. The format is functional, cell-based. Summed up:
as §3

The nature of series [14]: Cytotoxicity against human Hep3B cells deficient in p53 gene by MTT assay. The format is functional, cell-based, Hep 3B2. The essentials: as §5
The test system of series [15] is HepG2. Briefly: Cytotoxicity against human HepG2 cells expressing wild type p53 gene by MTT assay. The format is functional, cell-based. The essentials: as §5
Series [16] is described as follows: Cytotoxicity against human PLC/PRF/5 cells expressing mutant p53 gene (codon 249) by MTT assay. The format is functional, cell-based. The essentials: as §5
The test system of series [17] is HepG2. Briefly: Induction of apoptosis in human HepG2 cells expressing wild type p53 gene assessed as caspase 3 activation at 6.25 uM relative to control. The format is functional. Summed up:
as §4

Series [18] addresses T2, Multidrug resistance-associated protein 1 (Homo sapiens, UniProt P33527). Briefly: Inhibition of MRP1-mediated doxorubicin efflux in doxorubicin resistant human HepG2 cells at 10 to 100 uM by flow cytometry. The format is cell-based.
Series [19] addresses T2, Multidrug resistance-associated protein 1. Briefly: Inhibition of MRP1-mediated doxorubicin efflux in doxorubicin resistant human HepG2 cells at 100 uM by flow cytometry. The format is cell-based. The note with it: hepg2, 100 µM.
For series [20], the target named is T1, P-gp (ABCB1). Briefly: Inhibition of P-gp in doxorubicin-resistant human HepG2 cells assessed as potentiation of doxorubicin cytostatic effect at 6.25 uM by MTT assay. The format is cell-based. To be noted: probe doxorubicin.

The source made the active and inactive calls. No cut-off for these calls is given here.

T2 sequence (P33527 whole entry): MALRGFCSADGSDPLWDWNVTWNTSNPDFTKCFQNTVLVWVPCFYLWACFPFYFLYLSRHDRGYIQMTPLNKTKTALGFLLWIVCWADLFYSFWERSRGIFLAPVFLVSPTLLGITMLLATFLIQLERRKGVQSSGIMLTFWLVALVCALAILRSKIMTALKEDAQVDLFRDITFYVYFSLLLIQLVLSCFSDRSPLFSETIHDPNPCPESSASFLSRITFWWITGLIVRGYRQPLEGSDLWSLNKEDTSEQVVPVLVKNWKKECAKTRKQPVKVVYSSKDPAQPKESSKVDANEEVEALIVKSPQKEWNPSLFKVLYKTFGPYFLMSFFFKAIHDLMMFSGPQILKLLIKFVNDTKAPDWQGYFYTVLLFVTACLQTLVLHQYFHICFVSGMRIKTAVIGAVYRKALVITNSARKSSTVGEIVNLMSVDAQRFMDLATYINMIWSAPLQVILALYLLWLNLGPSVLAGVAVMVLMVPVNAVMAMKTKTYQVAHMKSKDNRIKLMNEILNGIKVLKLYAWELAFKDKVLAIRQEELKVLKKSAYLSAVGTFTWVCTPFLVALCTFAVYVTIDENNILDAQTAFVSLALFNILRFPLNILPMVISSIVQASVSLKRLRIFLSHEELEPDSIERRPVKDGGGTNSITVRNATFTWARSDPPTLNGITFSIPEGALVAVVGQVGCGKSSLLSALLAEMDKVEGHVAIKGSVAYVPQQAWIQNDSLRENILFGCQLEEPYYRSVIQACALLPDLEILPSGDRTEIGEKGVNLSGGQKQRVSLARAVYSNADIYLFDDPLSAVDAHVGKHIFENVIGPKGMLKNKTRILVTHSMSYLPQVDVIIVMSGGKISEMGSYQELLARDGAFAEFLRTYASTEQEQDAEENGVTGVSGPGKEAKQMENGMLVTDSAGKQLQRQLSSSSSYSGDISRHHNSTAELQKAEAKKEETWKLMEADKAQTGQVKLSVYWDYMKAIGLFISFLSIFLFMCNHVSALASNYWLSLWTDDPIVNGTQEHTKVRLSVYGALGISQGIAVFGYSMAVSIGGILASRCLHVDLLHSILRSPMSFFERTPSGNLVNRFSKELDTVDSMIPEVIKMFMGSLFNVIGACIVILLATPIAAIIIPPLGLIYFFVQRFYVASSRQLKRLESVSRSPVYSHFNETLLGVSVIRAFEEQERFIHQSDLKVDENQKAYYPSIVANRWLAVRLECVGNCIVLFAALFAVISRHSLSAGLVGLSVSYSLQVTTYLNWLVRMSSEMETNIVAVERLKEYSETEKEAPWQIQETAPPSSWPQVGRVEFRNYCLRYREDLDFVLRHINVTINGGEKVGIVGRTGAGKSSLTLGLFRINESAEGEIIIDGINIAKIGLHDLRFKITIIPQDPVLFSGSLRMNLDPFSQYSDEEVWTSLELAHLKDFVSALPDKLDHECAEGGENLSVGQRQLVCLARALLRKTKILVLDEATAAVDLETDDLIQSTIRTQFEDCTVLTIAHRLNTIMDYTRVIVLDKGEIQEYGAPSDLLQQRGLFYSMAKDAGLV
T1 sequence (P08183 whole entry): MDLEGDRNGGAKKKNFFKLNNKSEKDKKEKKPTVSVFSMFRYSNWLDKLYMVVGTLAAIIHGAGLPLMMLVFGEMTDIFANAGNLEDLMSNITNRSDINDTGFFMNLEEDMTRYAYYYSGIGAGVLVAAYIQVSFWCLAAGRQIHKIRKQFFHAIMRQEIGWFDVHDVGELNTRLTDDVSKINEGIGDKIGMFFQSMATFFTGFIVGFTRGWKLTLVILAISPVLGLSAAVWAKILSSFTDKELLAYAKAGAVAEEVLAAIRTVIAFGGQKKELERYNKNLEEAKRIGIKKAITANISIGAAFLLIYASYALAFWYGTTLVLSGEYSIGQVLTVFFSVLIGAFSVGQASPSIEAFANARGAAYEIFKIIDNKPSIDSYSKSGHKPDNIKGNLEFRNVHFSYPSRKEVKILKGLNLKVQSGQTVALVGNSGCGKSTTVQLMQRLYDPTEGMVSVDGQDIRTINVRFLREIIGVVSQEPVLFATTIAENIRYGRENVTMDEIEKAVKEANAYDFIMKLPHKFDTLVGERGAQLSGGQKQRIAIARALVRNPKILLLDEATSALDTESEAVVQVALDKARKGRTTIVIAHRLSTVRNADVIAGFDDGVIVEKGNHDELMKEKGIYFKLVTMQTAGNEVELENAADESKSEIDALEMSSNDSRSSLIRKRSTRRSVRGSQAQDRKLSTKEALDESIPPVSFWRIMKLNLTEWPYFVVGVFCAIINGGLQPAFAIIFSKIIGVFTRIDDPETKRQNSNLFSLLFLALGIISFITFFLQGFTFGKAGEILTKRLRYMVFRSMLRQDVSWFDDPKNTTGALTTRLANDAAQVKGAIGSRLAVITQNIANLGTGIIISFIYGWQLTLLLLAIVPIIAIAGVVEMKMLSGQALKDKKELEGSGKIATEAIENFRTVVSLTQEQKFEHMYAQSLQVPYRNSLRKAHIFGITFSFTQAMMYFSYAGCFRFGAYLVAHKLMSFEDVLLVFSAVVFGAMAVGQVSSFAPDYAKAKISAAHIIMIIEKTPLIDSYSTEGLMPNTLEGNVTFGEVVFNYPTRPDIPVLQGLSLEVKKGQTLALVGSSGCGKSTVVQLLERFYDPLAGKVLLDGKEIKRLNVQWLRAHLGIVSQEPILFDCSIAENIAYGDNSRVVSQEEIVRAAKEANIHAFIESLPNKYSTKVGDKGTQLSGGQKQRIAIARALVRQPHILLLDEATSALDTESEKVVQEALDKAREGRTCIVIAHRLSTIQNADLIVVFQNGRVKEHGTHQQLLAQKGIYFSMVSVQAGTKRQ

Take `C=C(CC)C(=O)c1ccc(OCC(=O)O)c(Cl)c1Cl`: the inhibition entry in the series with HepG2 [1] was “Active”.

With `COc1cc([C@@H]2c3cc4c(cc3[C@@H](O[C@@H]3O[C@@H]5CO[C@@H](C)O[C@H]5[C@H](O)[C@H]3O)[C@H]3COC(=O)[C@H]23)OCO4)cc(OC)c1O`, in the series on Hep 3B2 [2], the result was inactive. In the series with HepG2 [3], the outcome was Active.

In series [4], `C[C@H]1COC2=C1C(=O)C(=O)c1c2ccc2c1CCCC2(C)C` [CRYPTOTANSHINONE] had an EC50 of 22.9 µM. For the same molecule, the result with HepG2 [5], in the series on HepG2 [6], in the series on Hep 3B2 [2] and in the series with Hep 3B2 [10] was inactive. The Activity result in the series on HepG2 [7] and in the series on PLC-PRF-5 [8] was “Dose-dependent effect” each time. Besides, the outcome with HepG2 [3] was Active. The inhibition at 25 µM at P-gp (ABCB1) [9] came out at 50%.

Turning to `Cc1cccc2c3c(ccc12)C1=C(C(=O)C3=O)[C@@H](C)CO1` [DIHYDROTANSHINONE I], the half-maximal effective concentration (EC50) in series [4] was 6.5 µM; in the series with HepG2 [12], 4.7 µM; in series [14], 5.5 µM; with HepG2 [15] it was 2.5 µM; in [16] it was more than 10 µM. The outcome in the series with HepG2 [5], with HepG2 [6], in the series with Hep 3B2 [2] and with Hep 3B2 [10] was inactive. Also, the “fold change (FC)” value is 2.5 in the series on PLC-PRF-5 [11] and 2 in the series with HepG2 [17]. Besides, the result in the series on PLC-PRF-5 [13] and with HepG2 [3] was Active. Also, the Activity entry in the series with HepG2 [7] was “Dose-dependent effect”.

With `COc1cccc2c1C(=O)c1c(O)c3c(c(O)c1C2=O)C[C@@](O)(C(=O)CO)C[C@@H]3O[C@H]1C[C@H](N)[C@H](O)[C@H](C)O1` [DOXORUBICIN], the EC50 was more than 10 µM with HepG2 [12], 5.6 µM in [14], 6.1 µM in the series with HepG2 [15] and more than 10 µM in series [16].

As to `COc1ccc2c(c1)c(CC(=O)O)c(C)n2C(=O)c1ccc(Cl)cc1` [INDOMETHACIN], the “inhibition (INH)” value in [18] is given as “Not Active”; in series [19] it was “Active”.

In turn, `Cc1coc2c1C(=O)C(=O)c1c-2ccc2c1CCCC2(C)C` [TANSHINONE IIA] yielded a half-maximal effective concentration (EC50) in series [4] of 57.5 µM. The result in the series on HepG2 [5], in the series with HepG2 [6], in the series on Hep 3B2 [2] and in the series on Hep 3B2 [10] was inactive. Further, the Activity result with HepG2 [7] was “Dose-dependent effect”. Moreover, in the series on HepG2 [3], the outcome was Active.

With `Cc1coc2c1C(=O)C(=O)c1c-2ccc2c(C)cccc12` [TANSHINONE I], the EC50 in series [4] was 74.1 µM; with HepG2 [12], more than 10 µM; in series [14], more than 10 µM; in the series with HepG2 [15], 6.3 µM; in [16] it was more than 10 µM. The result in the series on HepG2 [5], with HepG2 [6], with Hep 3B2 [2] and with Hep 3B2 [10] was inactive. In addition, the outcome with PLC-PRF-5 [13] and in the series on HepG2 [3] was Active. For the same molecule, in the series with HepG2 [7], the Activity entry is “Dose-dependent effect”. Besides, the inhibition at 6.25 µM at P-gp (ABCB1) [20] came out at 50%.
